Ecoli WT expand: blocks growth of wild type E. coli BW25113. OD600 absorbance. growth inhibition, % at 100 µM. hit rate 0.15% among 98,000;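 active = growth inhibition above about 50% at one test dose, limit read from the data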;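 note: growth measured after 20 h incubation at 37 °C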
tolC growth inh: growth inhibitors of E. coli BW25113 tolC mutant | OD615 | growth inhibition, % at 10 µM (by protocol) | hit rate 2.2% among 65,000 | AID 573;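 active = growth inhibition at or above a cutoff equal to the mean over every tested compound plus 3 SD, cut at about 60% in these data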;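 note: growth measured after 20 h incubation at 37 °C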
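signal = optical density read at 615 nm | test system = E. coli ΔtolC::kan strain BW25113 | timing = 20 h compound exposure of bacteria at 37 °C | buffer or medium = LB medium plus 50 µg/mL kanamycin | compound dosing = 10 µM final, single dose | evaluation = % inhibition of E. coli growth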
PostGolgi ctrl: inhibits growth of the yeast control strain; efflux-deficient yeast background strain, growth absorbance A615, 16 h; inhibition, % at 10 µM; hit rate 5% among 98,000; AID 738
D1 allo mod: D1 dopamine receptor (human) allosteric modulation; HEK293 D1, CRE-luciferase, dopamine EC30 potentiation; actives deviate in either direction; hit rate 5.9% among 58,000; B-score at 10 µM; P21728;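 active = luminescence count or its row- and column-corrected plate score outside the 99.7% band of the plate's sample wells, on either side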
PostGolgi yeast: growth inhibition of a yeast mutant, post-Golgi transport screen | post-Golgi transport phenotypic cell assay | inhibition, % at 10 µM | hit rate 0.9% among 98,000;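 note: yeast cells grown in 1536-well plates; yeast grown about 18 h at 30C before absorbance read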
hDAT+cocaine: human DAT dopamine uptake with cocaine, either direction. LLC-PK1 hDAT cells, [14C]-dopamine uptake with cocaine IC80; actives deviate in either direction. B-score at 10 µM. Q01959. hit rate 1.3% among 110,000. AID 449768;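 active = Z score or B-score, a plate-position-corrected score, falls beyond the plate's 99.7% confidence bounds, in either direction; inactive = both scores lie inside the 99.7% bounds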
Target sequence (Q01959 whole entry, looked up): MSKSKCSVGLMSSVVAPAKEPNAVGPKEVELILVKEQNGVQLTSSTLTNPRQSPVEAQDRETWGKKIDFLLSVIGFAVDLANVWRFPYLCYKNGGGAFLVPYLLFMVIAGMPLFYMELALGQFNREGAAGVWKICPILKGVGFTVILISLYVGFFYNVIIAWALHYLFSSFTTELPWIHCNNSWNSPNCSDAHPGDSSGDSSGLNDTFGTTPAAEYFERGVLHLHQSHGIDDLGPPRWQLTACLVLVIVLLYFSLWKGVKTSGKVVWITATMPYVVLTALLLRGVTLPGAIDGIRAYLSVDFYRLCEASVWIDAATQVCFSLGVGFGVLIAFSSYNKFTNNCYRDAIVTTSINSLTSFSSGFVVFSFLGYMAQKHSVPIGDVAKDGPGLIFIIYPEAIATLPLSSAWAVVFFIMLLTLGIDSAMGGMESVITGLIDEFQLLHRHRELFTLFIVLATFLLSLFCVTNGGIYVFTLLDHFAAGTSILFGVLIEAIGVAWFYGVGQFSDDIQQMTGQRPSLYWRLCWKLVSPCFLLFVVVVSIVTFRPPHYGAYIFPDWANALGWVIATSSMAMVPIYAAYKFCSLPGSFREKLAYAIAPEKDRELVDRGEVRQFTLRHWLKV
Each line names hits and unclear results; the compound was inactive in the other large screens. Compounds with a hit are over-represented: about 9.3% of the library has one in this group of screens. Cut-off read from the data, not from the text of the source, unless noted: active = inhibition above about 30%; inactive = the rest.

CC(=O)c1ccc(NC2OC(C)C(O)C(O)C2O)cc1 (configuration not stated)	hDAT+cocaine -2.8
Cc1ccc(C)c(N2CCN(C(=O)c3ccc(NS(=O)(=O)c4c(C)noc4C)cc3)CC2)c1	tolC growth inh 80
COc1ccc(C(=O)N2CCN(C3CCC(c4ccccc4)CC3)CC2)cc1OC (configuration not stated)	D1 allo mod -5.1
COc1ccc2nc(NCc3ccccc3)[nH]c2c1	D1 allo mod -4.1
CCN(CC)c1ncnc2c1ncn2Cc1c(Cl)cccc1Cl	none (no result: Ecoli WT expand, tolC growth inh, PostGolgi ctrl, D1 allo mod, PostGolgi yeast)
COc1ccc(C(=O)N(Cc2nc(-c3ccc(C)cc3)no2)C(C)C)cc1OC	none
Nn1c(Nc2ccccc2)nc2sc3c(c2c1=O)CCC3	PostGolgi ctrl 31, hDAT+cocaine 3.7
Cc1ccc(C)c(Oc2nnnn2-c2ccccc2)c1	none
Cc1cc2nnc(SCC(=O)OC(C)C)n2c2ccccc12	none (no result: tolC growth inh, D1 allo mod, hDAT+cocaine)
O=[N+]([O-])c1cc([N+](=O)[O-])c(N2CCCCCC2)cc1NCCO	none (no result: tolC growth inh, D1 allo mod)
Cc1cc2cc(CNC(=O)c3ccc(S(=O)(=O)N(C)C)cc3)ccc2n1C	PostGolgi ctrl 31 (no result: tolC growth inh, D1 allo mod)
COc1ccc(C(=O)N2CCN(C(=O)c3ccco3)CC2)cc1OC	none
NNC(=O)c1ccccc1CO	none (no result: Ecoli WT expand, tolC growth inh, PostGolgi ctrl, D1 allo mod, PostGolgi yeast)
Cc1ccc(Cn2nnc3c(=O)[nH]c(C4CCCN(C(=O)Nc5ccc(F)cc5F)C4)nc32)cc1 (configuration not stated)	hDAT+cocaine 3.23 (no result: tolC growth inh, D1 allo mod)
COC(=O)Cn1c(C(F)(F)F)nc2ccccc21	none (no result: Ecoli WT expand, tolC growth inh, PostGolgi ctrl, D1 allo mod, PostGolgi yeast)
CN(CCOc1ccc(-c2ccn(S(=O)(=O)c3cccc4ccccc34)n2)cc1)c1ccccn1	hDAT+cocaine -8.28 (no result: tolC growth inh, D1 allo mod)
O=C(COc1ccccc1)NNc1c2ccccc2nc2ccccc12	PostGolgi ctrl 43.9 (no result: tolC growth inh, D1 allo mod)
CCC(C)(C)n1nnnc1CN(Cc1ccco1)Cc1cc2cc3c(cc2[nH]c1=O)OCO3	none
O=C(NC1(C(F)(F)F)NC(=O)N(C2CCCCC2)C1=O)c1cccs1 (configuration not stated)	hDAT+cocaine -3.31
C=CCc1ccccc1OCC(O)CN1CCN(Cc2ccc3c(c2)OCO3)CC1 (configuration not stated)	PostGolgi ctrl 45, D1 allo mod -5.8, PostGolgi yeast 99
CNc1ccc(C(O)(C(F)(F)F)C(F)(F)F)cc1C(O)(C(F)(F)F)C(F)(F)F	tolC growth inh 62.2
CC(C)Oc1ccc(Cl)cc1Nc1nc(NCCO)nc(N2CCCC2)n1	none (no result: Ecoli WT expand, tolC growth inh, PostGolgi ctrl, D1 allo mod, PostGolgi yeast)
COC(=O)C1=C(CN2CCc3ccccc32)NC(=O)NC1c1cc(C)ccc1C (configuration not stated)	PostGolgi ctrl 32 (no result: hDAT+cocaine)
Cc1cc(NS(=O)(=O)c2ccc(NC(=O)COc3ccccc3Cl)cc2)no1	none
COc1cc2nc(SCc3ccc(Cl)cc3Cl)n(Cc3cccs3)c(=N)c2cc1OC	none (no result: tolC growth inh, D1 allo mod)
CCOc1ccc(OCc2cccc(C(=O)N3CCOCC3)c2)cc1	D1 allo mod -6.7 (no result: hDAT+cocaine)
O=C(CSc1ncc(-c2ccc(F)cc2)n1Cc1ccco1)Nc1ccc2c(c1)OCO2	tolC growth inh 70, PostGolgi ctrl 31
Cc1nc2c(-c3ccc(F)cc3)c(C)nn2c(C)c1CCC(=O)N1CCC(Cc2ccccc2)CC1	PostGolgi ctrl 32 (no result: tolC growth inh, D1 allo mod)
CCCCOC(=O)C(C#N)c1nc2ccccc2nc1N1CCOCC1 (configuration not stated)	PostGolgi ctrl 37
CNCc1ccccc1Sc1ccc(OC)c(OC)c1	none (no result: tolC growth inh, D1 allo mod)
CCc1ccc(C(=O)Cn2ncc(Cl)c(Cl)c2=O)cc1	none (no result: tolC growth inh, D1 allo mod)
O=C(CCC(=O)OCC(=O)c1ccc(Br)cc1)Nc1ccc(Br)c2cccnc12	PostGolgi ctrl 38 (no result: tolC growth inh, D1 allo mod)
Cc1ccc(/C=N/n2nnnc2N)cc1[N+](=O)[O-]	hDAT+cocaine -8.9 (no result: tolC growth inh, D1 allo mod)
Cc1c(Cl)cccc1NC(=O)c1cc(C2CC2)on1	none
CC1(C)Cc2c(oc3ncn4ncnc4c23)CO1	none (no result: D1 allo mod)
O=C(NCc1ccc2c(c1)OCO2)c1cc2ccccc2oc1=O	none (no result: Ecoli WT expand, tolC growth inh, PostGolgi ctrl, D1 allo mod, PostGolgi yeast)
CCN(c1ccc(C)c(C)c1)S(=O)(=O)c1c(C)[nH]c(=O)[nH]c1=O	none (no result: tolC growth inh, D1 allo mod)
COCCn1cnc2c1c(=O)n(CC(=O)Nc1cc(C)on1)c(=O)n2Cc1ccccc1	none (no result: tolC growth inh, D1 allo mod)
CC(C)CCN1CC(O)=C(c2nc3ccccc3[nH]2)C1=N	none (no result: tolC growth inh, D1 allo mod)
Cc1cccc2cc(C(c3nnnn3CC3CCCO3)N3CCc4ccccc4C3)c(=O)[nH]c12 (configuration not stated)	tolC growth inh 69 (no result: D1 allo mod, hDAT+cocaine)
COc1ccccc1N1CCN(C(=O)c2cc(C3CC3)on2)CC1	none
CN(C)c1nccc(N(Cc2ccccc2)Cc2ccccc2)c1C#N	PostGolgi ctrl 30.5 (no result: tolC growth inh, D1 allo mod)
CC(C)(C)c1ccc(Cn2nnc3c(=O)[nH]c(C4CCCN(C(=O)Cc5cccs5)C4)nc32)cc1 (configuration not stated)	tolC growth inh 87.7
CCc1c(C(=O)N/N=C/c2ccc(C)o2)csc1C	none (no result: Ecoli WT expand, tolC growth inh, PostGolgi ctrl, D1 allo mod, PostGolgi yeast)
Cc1ccc(N=c2oc3cc(O)ccc3cc2C(N)=O)cc1	PostGolgi ctrl 58, PostGolgi yeast 30
Cc1n(CC(O)COC2CCCCC2)c2ccccc2[n+]1C (configuration not stated)	none (no result: Ecoli WT expand, tolC growth inh, PostGolgi ctrl, D1 allo mod, PostGolgi yeast)
CCc1c(O)nc(SCc2ccccc2)n(C(C)CC)c1=O (configuration not stated)	tolC growth inh 70
CCOC(=O)C1CCCCN1Cc1ccccc1C(F)(F)F (configuration not stated)	none (no result: Ecoli WT expand, PostGolgi ctrl, PostGolgi yeast)
c1coc(Cn2c(-c3ccco3)nc3ccccc32)c1	none
Cn1c(C(=O)NCCCN2CCN(c3ccccc3F)CC2)cc2c(=O)n(C)c3ccccc3c21	D1 allo mod -2.59
COC(=O)C1=C(CN2CCN(C)CC2)NC(=O)NC1c1cc(C)ccc1C (configuration not stated)	none
O=C(CCSc1ccccc1)Nc1nc2c(s1)CCCC2	none (no result: tolC growth inh, D1 allo mod)
Clc1cccc(Cl)c1Cn1cnc2c(N3CCCCCC3)ncnc21	PostGolgi ctrl 34
COC(=O)c1sccc1NC(=O)c1c(C)noc1C	none
CCNC(=S)N/N=C/c1ccc(OCC(=O)Nc2ccc(C)cc2)cc1	hDAT+cocaine -2.9 (no result: tolC growth inh, D1 allo mod)
Cc1ccc(Sc2ncccc2COC(=O)Nc2ccccc2)cc1	none (no result: tolC growth inh, D1 allo mod)
Cc1cc(N2C(=O)C3C4c5ccccc5C(c5ccccc54)C3C2=O)no1 (configuration not stated)	none
O=C(O)c1ccc2c(c1)C(=O)N(c1cc(C(=O)O)ccc1Br)C2=O	PostGolgi ctrl 30.2
Cc1[nH]c2ccccc2c1Cc1nnc(SCc2ccccc2)o1	PostGolgi ctrl 34.5 (no result: tolC growth inh, D1 allo mod)
COc1ccc(OC/C(O)=C(\C#N)c2nc3ccccc3[nH]2)cc1	none (no result: tolC growth inh, D1 allo mod, hDAT+cocaine)
COc1ccccc1-c1nnc(NC(=O)c2ccccc2F)o1	none
Cc1ccc(Sc2ccc(N)cc2C#N)cc1	none (no result: Ecoli WT expand, tolC growth inh, PostGolgi ctrl, D1 allo mod, PostGolgi yeast)
COCCn1c(SCC(=O)Nc2cc(C)on2)nnc1-c1c[nH]c2ccccc12	none
CCCCOC(=O)n1c(SCC(=O)N(CC)CC)nc2ccccc21	PostGolgi ctrl 31, hDAT+cocaine 3.9
O=C(COc1ccccc1)Nc1ccccc1N1CCN(c2ccccc2)CC1	none
O=C(CSc1nnc(-c2cccs2)n1Cc1ccco1)Nc1ccc2c(c1)OCO2	none

Bioassay records deposited in PubChem BioAssay by several laboratories.
